Results: ChEMBL document CHEMBL3124871, “Synthesis and pharmacological characterization of 1-benzyl-4-aminoindole-based thyroid hormone receptor β agonists” (Bioorg Med Chem, 2014)

Columns and labels:
CV-1 = experiment: Selectivity ratio of EC50 for human recombinant transfected in CV-1 cells to EC50 for human recombinant TRbeta1 transfected in CV-1 cells; type: cell-based
Method in brief: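 CV-1 monkey kidney cells grown in DMEM with 10% FBS for 24 h at 37 °C and 5% CO2. Transfected (FuGENE) with hTRα1 or hTRβ1 plus a SEAP reporter for 24 h, then exposed to T3 or test compound for 8-10 h. SEAP was read as A405 of p-nitrophenol (pH 9.8, 30 min, RT). EC50 was set against T3 max = 100%; mean of four experiments; α/β ratio of EC50s.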

[1] = target: T1, Thyroid hormone receptor beta (Homo sapiens, UniProt P10828); experiment: Agonist activity at human recombinant TRbeta1 transfected in CV-1 cells after 8 to 10 hrs by alkaline phosphatase reporter gene assay; type: cell-based
T1 sequence (P10828 whole entry): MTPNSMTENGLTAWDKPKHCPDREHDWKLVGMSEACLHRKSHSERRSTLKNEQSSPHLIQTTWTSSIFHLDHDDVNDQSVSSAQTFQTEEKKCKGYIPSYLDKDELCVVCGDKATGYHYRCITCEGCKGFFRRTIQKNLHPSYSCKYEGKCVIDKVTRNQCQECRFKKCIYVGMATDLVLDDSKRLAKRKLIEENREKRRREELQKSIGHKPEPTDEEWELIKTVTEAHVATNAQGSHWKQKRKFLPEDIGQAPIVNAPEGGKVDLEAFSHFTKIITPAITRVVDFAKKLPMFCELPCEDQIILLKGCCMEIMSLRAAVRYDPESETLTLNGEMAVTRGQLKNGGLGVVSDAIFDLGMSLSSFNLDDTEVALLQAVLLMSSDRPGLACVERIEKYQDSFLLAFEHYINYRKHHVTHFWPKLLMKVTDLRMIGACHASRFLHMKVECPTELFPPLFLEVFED

[2] = target: T2, Thyroid hormone receptor alpha (Homo sapiens, UniProt P10827); experiment: Agonist activity at human recombinant TRalpha1 transfected in CV-1 cells after 8 to 10 hrs by alkaline phosphatase reporter gene assay; type: cell-based
T2 sequence (P10827 whole entry): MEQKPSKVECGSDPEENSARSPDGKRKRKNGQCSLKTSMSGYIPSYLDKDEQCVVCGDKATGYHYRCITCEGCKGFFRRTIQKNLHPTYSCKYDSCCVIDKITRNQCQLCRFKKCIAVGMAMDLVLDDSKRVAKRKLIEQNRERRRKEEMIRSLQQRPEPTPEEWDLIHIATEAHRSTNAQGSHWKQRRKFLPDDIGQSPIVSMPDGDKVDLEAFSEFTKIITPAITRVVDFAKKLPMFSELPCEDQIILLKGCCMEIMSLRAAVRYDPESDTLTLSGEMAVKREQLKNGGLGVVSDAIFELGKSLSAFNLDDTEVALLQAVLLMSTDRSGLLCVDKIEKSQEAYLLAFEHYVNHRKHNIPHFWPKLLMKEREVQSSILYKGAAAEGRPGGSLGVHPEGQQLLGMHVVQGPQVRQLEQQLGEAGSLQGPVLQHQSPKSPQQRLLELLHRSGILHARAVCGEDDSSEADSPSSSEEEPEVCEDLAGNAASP

[3] = target: T1, Thyroid hormone receptor beta; experiment: Displacement of [125I]-Triiodothyronine from human recombinant TRbeta1 ligand binding domain after 2 to 3 hrs by beta counting
[4] = target: T2, Thyroid hormone receptor alpha; experiment: Displacement of [125I]-Triiodothyronine from human recombinant TRalpha1 ligand binding domain after 2 to 3 hrs by beta counting
Rattus norvegicus [5] = experiment: Toxicity in cholesterol-fed Sprague-Dawley rat assessed as total T4 level at 30 mg/kg/day, po qd for 1 week measured 3 to 6 hrs post last dose (reference value: 3.8 +/- 0.9 ug/dl); type: organism-based; design: route oral; conditions: in vivo
Rattus norvegicus [6] = experiment: Toxicity in cholesterol-fed Sprague-Dawley rat assessed as TSH level at 30 mg/kg/day, po qd for 1 week measured 3 to 6 hrs post last dose (reference value: 3.0 +/- 1.0 uIU/ml); type: organism-based; design: route oral; conditions: in vivo
Rattus norvegicus [7] = experiment: Toxicity in cholesterol-fed Sprague-Dawley rat assessed as heart weight at 30 mg/kg/day, po qd for 1 week measured 3 to 6 hrs post last dose (reference value: 1.14 +/- 0.12 g); type: organism-based; design: route oral; conditions: in vivo
Rattus norvegicus [8] = experiment: Toxicity in cholesterol-fed Sprague-Dawley rat assessed as heart rate at 30 mg/kg/day, po qd for 1 week measured 3 to 6 hrs post last dose (reference value: 383.0 +/- 26.7 bpm); type: organism-based; design: route oral; conditions: in vivo
Rattus norvegicus [9] = experiment: Toxicity in cholesterol-fed Sprague-Dawley rat assessed as total T4 level at 150 mg/kg/day, po qd for 1 week measured 3 to 6 hrs post last dose (reference value: 3.8 +/- 0.9 ug/dl); type: organism-based; design: route oral; conditions: in vivo
Rattus norvegicus [10] = experiment: Toxicity in cholesterol-fed Sprague-Dawley rat assessed as TSH level at 150 mg/kg/day, po qd for 1 week measured 3 to 6 hrs post last dose (reference value: 3.0 +/- 1.0 uIU/ml); type: organism-based; design: route oral; conditions: in vivo
Rattus norvegicus [11] = experiment: Toxicity in cholesterol-fed Sprague-Dawley rat assessed as heart weight at 150 mg/kg/day, po qd for 1 week measured 3 to 6 hrs post last dose (reference value: 1.14 +/- 0.12 g); type: organism-based; design: route oral; conditions: in vivo
Rattus norvegicus [12] = experiment: Toxicity in cholesterol-fed Sprague-Dawley rat assessed as heart rate at 150 mg/kg/day, po qd for 1 week measured 3 to 6 hrs post last dose (reference value: 383.0 +/- 26.7 bpm); type: organism-based; design: route oral; conditions: in vivo
Rattus norvegicus [13] = experiment: Reduction in plasma triglyceride level in cholesterol-fed Sprague-Dawley rat at 30 mg/kg/day, po qd for 1 week measured 3 to 6 hrs post last dose (reference value: 62 +/- 25 mg/dl); type: functional
Rattus norvegicus [14] = experiment: Reduction in plasma HDL-cholesterol in cholesterol-fed Sprague-Dawley rat at 30 mg/kg/day, po qd for 1 week measured 3 to 6 hrs post last dose (reference value: 22 +/- 6 mg/dl); type: functional
Rattus norvegicus [15] = experiment: Reduction in plasma free cholesterol in cholesterol-fed Sprague-Dawley rat at 30 mg/kg/day, po qd for 1 week measured 3 to 6 hrs post last dose (reference value: 36 +/- 9 mg/dl); type: functional
Rattus norvegicus [16] = experiment: Reduction in plasma LDL-cholesterol in cholesterol-fed Sprague-Dawley rat at 30 mg/kg/day, po qd for 1 week measured 3 to 6 hrs post last dose (reference value: 51 +/- 15 mg/dl); type: functional
Rattus norvegicus [17] = experiment: Reduction in plasma total cholesterol in cholesterol-fed Sprague-Dawley rat at 30 mg/kg/day, po qd for 1 week measured 3 to 6 hrs post last dose (reference value: 190 +/- 49 mg/dl); type: functional
HepG2 = experiment: Selectivity ratio of EC50 for human recombinant transfected in human HepG2 cells to EC50 for human recombinant TRbeta1 transfected in human HepG2; type: cell-based
[18] = target: T1, Thyroid hormone receptor beta; experiment: Agonist activity at human recombinant TRbeta1 transfected in human HepG2 cells after 8 to 10 hrs by alkaline phosphatase reporter gene assay; type: cell-based
Homo sapiens [19] = species: Homo sapiens; experiment: Reduction in LDL-cholesterol in healthy human at 100 ug qd for 2 weeks; type: functional; design: scale not given: the % may be the effect or the level left
Homo sapiens [20] = species: Homo sapiens; experiment: Reduction in triglyceride level in coronary heart disease patient with hyperlipidemia relative to placebo-control; type: functional; design: scale not given: the % may be the effect or the level left
Homo sapiens [21] = species: Homo sapiens; experiment: Reduction in cholesterol level in coronary heart disease patient with hyperlipidemia relative to placebo-control; type: functional; design: scale not given: the % may be the effect or the level left
Homo sapiens [22] = species: Homo sapiens; experiment: Reduction in LDL-cholesterol in healthy human at 100 ug qd for 1 week; type: functional; design: scale not given: the % may be the effect or the level left
Rattus norvegicus [23] = experiment: Toxicity in cholesterol-fed Sprague-Dawley rat assessed as TSH level at 50 ug/kg/day, po qd for 1 week measured 3 to 6 hrs post last dose (reference value: 62 +/- 7 ng/dl); type: organism-based; conditions: in vivo, 0.05 mg/kg
Rattus norvegicus [24] = experiment: Toxicity in cholesterol-fed Sprague-Dawley rat assessed as total T4 level at 50 ug/kg/day, po qd for 1 week measured 3 to 6 hrs post last dose (reference value: 3.8 +/- 0.9 ug/dl); type: organism-based; conditions: in vivo, 0.05 mg/kg
Rattus norvegicus [25] = experiment: Toxicity in cholesterol-fed Sprague-Dawley rat assessed as TSH level at 50 ug/kg/day, po qd for 1 week measured 3 to 6 hrs post last dose (reference value: 3.0 +/- 1.0 uIU/ml); type: organism-based; conditions: in vivo, 0.05 mg/kg
Rattus norvegicus [26] = experiment: Toxicity in cholesterol-fed Sprague-Dawley rat assessed as heart weight at 50 ug/kg/day, po qd for 1 week measured 3 to 6 hrs post last dose (reference value: 1.14 +/- 0.12 g); type: organism-based; conditions: in vivo, 0.05 mg/kg
Rattus norvegicus [27] = experiment: Toxicity in cholesterol-fed Sprague-Dawley rat assessed as heart rate at 50 ug/kg/day, po qd for 1 week measured 3 to 6 hrs post last dose (reference value: 383.0 +/- 26.7 bpm); type: organism-based; conditions: in vivo, 0.05 mg/kg
Rattus norvegicus [28] = experiment: Reduction in plasma triglyceride level in cholesterol-fed Sprague-Dawley rat at 50 ug/kg/day, po qd for 1 week measured 3 to 6 hrs post last dose (reference value: 62 +/- 25 mg/dl); type: functional
Rattus norvegicus [29] = experiment: Reduction in plasma HDL-cholesterol in cholesterol-fed Sprague-Dawley rat at 50 ug/kg/day, po qd for 1 week measured 3 to 6 hrs post last dose (reference value: 22 +/- 6 mg/dl); type: functional
Rattus norvegicus [30] = experiment: Reduction in plasma free cholesterol in cholesterol-fed Sprague-Dawley rat at 50 ug/kg/day, po qd for 1 week measured 3 to 6 hrs post last dose (reference value: 36 +/- 9 mg/dl); type: functional
Rattus norvegicus [31] = experiment: Reduction in plasma LDL-cholesterol in cholesterol-fed Sprague-Dawley rat at 50 ug/kg/day, po qd for 1 week measured 3 to 6 hrs post last dose (reference value: 51 +/- 15 mg/dl); type: functional
Rattus norvegicus [32] = experiment: Reduction in plasma total cholesterol in cholesterol-fed Sprague-Dawley rat at 50 ug/kg/day, po qd for 1 week measured 3 to 6 hrs post last dose (reference value: 190 +/- 49 mg/dl); type: functional

Cc1c(CCCCC(=O)O)c2ccccc2n1Cc1ccc(O)c(C(C)C)c1
Ratio EC50 (CV-1): 1.6
EC50 [1]: 62 nM
EC50 [2]: 100 nM
IC50 [3]: 1400 nM
IC50 [4]: > 10 µM

Cc1c(CCCC(=O)O)c2ccccc2n1Cc1ccc(O)c(C(C)C)c1
Ratio EC50 (CV-1): 4.8
EC50 [1]: 37 nM
EC50 [2]: 180 nM
IC50 [3]: 290 nM
IC50 [4]: 3.4 µM

Cc1c(CCC(=O)O)c2ccccc2n1Cc1ccc(O)c(C(C)C)c1
Ratio EC50 (CV-1): 1
EC50 [1]: 37 nM
EC50 [2]: 39 nM
IC50 [3]: 760 nM
IC50 [4]: 1.3 µM

Cc1c(CC(=O)NCC(=O)O)c2ccccc2n1Cc1ccc(O)c(C(C)C)c1
IC50 [3]: 430 nM
IC50 [4]: 8.2 µM

Cc1cc2c(NC(=O)CC(=O)O)cccc2n1Cc1ccc(O)c(C(C)C)c1
Activity (Rattus norvegicus [5]): 2.8 µg/dL
Activity (Rattus norvegicus [6]): 3.1 uIU/ml
Activity (Rattus norvegicus [7]): 1.13 g
Activity (Rattus norvegicus [8]): 403.2 bpm
Activity (Rattus norvegicus [9]): 1.7 µg/dL
Activity (Rattus norvegicus [10]): 0.9 uIU/ml
Activity (Rattus norvegicus [11]): 1.24 g
Activity (Rattus norvegicus [12]): 415.8 bpm
Activity (Rattus norvegicus [13]): 44 mg/dL
Activity (Rattus norvegicus [14]): 23 mg/dL
Activity (Rattus norvegicus [15]): 19 mg/dL
Activity (Rattus norvegicus [16]): 25 mg/dL
Activity (Rattus norvegicus [17]): 111 mg/dL
Ratio EC50 (HepG2): 16
Ratio EC50 (CV-1): 4.5
EC50 [18]: 220 nM
EC50 [1]: 1700 nM
IC50 [3]: 230 nM
IC50 [4]: 5.2 µM

Cc1cc(OCC(=O)O)cc(C)c1Cc1ccc(O)c(C(C)C)c1 [SOBETIROME]
Activity (Homo sapiens [19]): 41%

Cc1c(CC(=O)O)c2ccccc2n1Cc1ccc(O)c(C(C)C)c1
Ratio EC50 (CV-1): 3
EC50 [1]: 150 nM
EC50 [2]: 450 nM

Cc1ccc(NC(=O)C(=O)O)c2ccn(Cc3ccc(O)c(C(C)C)c3)c12
Ratio EC50 (HepG2): 2.5
Ratio EC50 (CV-1): 1.5
EC50 [18]: 190 nM
EC50 [1]: 500 nM
IC50 [3]: 54 nM
IC50 [4]: 0.19 µM

CC(C)c1cc(Cn2ccc3c(NC(=O)C(=O)O)cccc32)ccc1O
Ratio EC50 (HepG2): 2.2
Ratio EC50 (CV-1): 2.7
EC50 [18]: 550 nM
EC50 [1]: 1900 nM

Cc1cc2cc(NC(=O)C(=O)O)ccc2n1Cc1ccc(O)c(C(C)C)c1
IC50 [3]: 1500 nM
IC50 [4]: 0.23 µM

Cc1cc2c(NC(=O)C(=O)O)cccc2n1Cc1ccc(O)c(C(C)C)c1
Ratio EC50 (HepG2): 1.5
Ratio EC50 (CV-1): 2.2
EC50 [18]: 110 nM
EC50 [1]: 590 nM

N[C@H](Cc1cc(I)c(Oc2cc(I)c(O)c(I)c2)c(I)c1)C(=O)[O-].O.[Na+] [DEXTROTHYROXINE SODIUM]
Activity (Homo sapiens [20]): 15%
Activity (Homo sapiens [21]): 12%

CC(C)c1cc(Oc2c(Br)cc(NC(=O)CC(=O)O)cc2Br)ccc1O [EPROTIROME]
Activity (Homo sapiens [22]): 40%

N[C@@H](Cc1cc(I)c(Oc2ccc(O)c(I)c2)c(I)c1)C(=O)O [LIOTHYRONINE]
Activity (Rattus norvegicus [23]): 31 ng/dL
Activity (Rattus norvegicus [24]): 0.9 µg/dL
Activity (Rattus norvegicus [25]): 0.1 uIU/ml
Activity (Rattus norvegicus [26]): 1.25 g
Activity (Rattus norvegicus [27]): 430 bpm
Activity (Rattus norvegicus [28]): 61 mg/dL
Activity (Rattus norvegicus [29]): 22 mg/dL
Activity (Rattus norvegicus [30]): 22 mg/dL
Activity (Rattus norvegicus [31]): 28 mg/dL
Activity (Rattus norvegicus [32]): 123 mg/dL

Cc1c(C(=O)NCC(=O)O)c2ccccc2n1Cc1ccc(O)c(C(C)C)c1
IC50 [3]: 1100 nM
IC50 [4]: > 10 µM
